Screening results (PubChem)
STAT1 blocker – reduces IFN-gamma driven STAT1 reporter signal; NIH 3T3 STAT1-luciferase reporter, luminescence; inhibition, % at 5.5 µM; 200,000 compounds, 0.35% hits;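 active = inhibition above a set limit, the mean inhibition across all tested compounds plus 3 SD, cut at about 34% in these data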;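 also: 0% = IFN-gamma with DMSO and 100% = IFN-gamma with 300 µM nifuroxazide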
STAT3 act-1 – increases IL-6 driven STAT3 reporter signal; U3A cells, IL-6 STAT3-luciferase reporter, luminescence; 100% = signal with IL-6 EC80 alone; activation (% of control), % at 5.6 µM; 190,000 compounds, 0.91% hits; AID 871;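 active = activation above the screen-wide mean of compound activation plus 3 SD, cut at about 130% in these data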;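 also: 0% = background luminescence of wells with medium and substrate only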
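Assay system – human STAT1-deficient U3A cells with stable STAT3-luciferase reporter · Also added – IL-6 (33 ng/mL) · Schedule – compound 1 h, then IL-6 6 h at 37 °C · Technique – reporter luminescence signal · Evaluation – % activation versus median of IL-6-stimulated wells · Benchmarks – IL-6-only wells as 100% reference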
STAT3 blocker – reduces IL-6 driven STAT3 reporter signal. U3A cells, IL-6 STAT3-luciferase reporter, luminescence; host cell line lacks STAT1. inhibition, % at 5.5 µM. 190,000 compounds, 0.89% hits. AID 862;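 active = inhibition above the mean inhibition across all screened compounds plus 3 SD, cut at about 44% in these data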;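 also: 0% = DMSO only wells and 100% = 100 µM nifuroxazide control wells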
STAT1 act-1 – STAT1 signaling activation; 200,000 compounds, 2.6% hits; activation (% of control), % at 5.5 µM; NIH 3T3 STAT1-luciferase reporter, IFN-gamma, luminescence; 100% = IFN-gamma alone, no compound;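 active = activation above the screen-wide mean activation plus 3 SD, cut at about 130% in these data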;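 also: raw ratio to IFN-gamma control signal so 100% means no change and 0% no light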
APP 5'UTR act – activates APP 5'UTR luciferase reporter; SH-SY5Y APP 5'UTR luciferase reporter, luminescence; zero percent = DMSO vehicle wells; 190,000 compounds, 1% hits; activation, % at 2 µM; AID 1276;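 active = activation above a set limit, based on mean plus 3 SD of controls, cut at about 140% in these data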
NF-kB neuron act – compounds increasing NF-kB expression in human neuronal cells; 190,000 compounds, 1.6% hits; NF-kB reporter expression; stronger effect = higher value; fold change at 12.5 µM; AID 1239; in the data active = fold change above about 3.3
STAT3 act-2 – confirmation of STAT3 signaling activators | AID 1267 | shares compounds with STAT3 act-1 | potentiation (% of control), % at 5.7 µM | U3A STAT3-luciferase reporter, IL-6 potentiation, luminescence; U3A cells lack STAT1; 100 means same as IL-6 alone | 1,200 compounds, 64% hits;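 active = percent activation of the STAT3 luciferase reporter above a set limit taken from the earlier primary screen, cut at about 130% in these data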;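 also: 0% = background signal of medium plus substrate and 100% = median of IL-6 with DMSO wells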
NFkB act 2 – activates NF-kappaB, counter-screen to STAT3 activators; shares compounds with STAT3 act-1; human cells, NF-kappaB reporter activation; activation (% of control), % at 5.7 µM; 1,200 compounds, 11% hits; in the data active = activation above about 120%;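 also: reporter induced by TNF-alpha stimulation; 100% = median of stimulated DMSO wells and 0% = no signal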
STAT1 act-2 – activates STAT1, counter-screen to STAT3 activators | activation (% of control), % at 5.7 µM | shares compounds with STAT3 act-1 | 1,200 compounds, 13% hits | NIH 3T3 STAT1-luciferase reporter, IFN-gamma, luminescence;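 active = activation above the solvent-only control well mean plus 3 SD, set per screening run, cut at about 120% in these data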;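 also: 100% = IFN-gamma with DMSO median signal so 100% means no change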
* hit, by the source's call; x = no result given. The list is not random: actives were taken first. Their share in the collection is about 4.9%.

SMILES | STAT1 blocker | STAT3 act-1 | STAT3 blocker | STAT1 act-1 | APP 5'UTR act | NF-kB neuron act | STAT3 act-2 | NFkB act 2 | STAT1 act-2
Cn1c(C(=O)Nc2ccccc2)cc2sccc21 | -14 | 163* | -79 | 112 | 32 | 1.6 | 144* | 123* | 134*
CCN(CC)CCNC(=O)c1cc2c(-c3ccc(Cl)cc3)nn(C)c2s1 | 8 | 177* | -80 | 93 | -9 | 0.78 | 165* | 106 | 97
CCOC(=O)c1ccc(NC2=CC(=O)C(=O)c3ccccc32)cc1 | 0 | 144* | -46 | 100 | -7 | 2.3 | 128 | 107 | 102
COc1ccc(C(=O)C[n+]2cc(-c3ccc(OC)cc3)n3c2CCCC3)cc1 | 14 | 97 | 5 | 86 | 16 | 0.82 | x | x | x
COc1ccc(/C=C/C(=O)Oc2cc(C)[nH]c(=O)c2[N+](=O)[O-])cc1OC | 6 | 103 | 0 | 93 | 2 | 1.1 | x | x | x
O=C(CSc1nc2c([nH]c3ccccc32)c(=O)n1-c1ccc(F)cc1)NCc1ccco1 | 14 | 142* | -40 | 87 | -4 | 1.6 | 119 | 94 | 87
Cc1ccc2cc(C#N)c(N3CCCC3)nc2c1C | -8 | 140* | -46 | 104 | 6 | 1 | 137* | 117 | 133*
COc1ccccc1C(=O)NNC(=O)c1ccc(NC(=O)C(C)C)cc1 | -9 | 148* | -52 | 105 | 4 | 1.1 | 153* | 103 | 102
CC[C@@H](C)[C@@H](C(=O)N1CCN(C(=O)OC(C)(C)C)CC1)n1cc(CCCCNC(=O)OC(C)(C)C)nn1 | 9 | x | x | 93 | -19 | 0.61 | x | x | x
O=C(Cc1ccc(Cl)cc1Cl)NCC1(N2CCOCC2)CCCCC1 | 3 | 100 | 2 | 97 | 6 | 1.1 | x | x | x
O=C(O)c1sccc1SCc1ccc(Cl)cc1Cl | 0 | 137* | -39 | 100 | -3 | 1 | 116 | 103 | 91
CCCCCOP(=O)(OCCCCC)C1(NS(=O)(=O)c2ccccc2)C=CC(=O)c2ccccc21 (stereo not drawn) | -8 | 137* | -46 | 107 | 13 | 0.64 | 120 | 108 | 104
CCOc1cc(CNc2ccc3cn[nH]c3c2)ccc1OC | 6 | 175* | -79 | 95 | -7 | 0.5 | 161* | 99 | 100
Cc1cccc(C2c3[nH]c4ccccc4c3CCN2C(=O)c2cc(CC(C)C)nc(C)n2)n1 (stereo not drawn) | 7 | 153* | -42 | 93 | 1 | 0.76 | 151* | 109 | 102
COc1ccc(-n2c(N)c(-c3nc4ccccc4n3C)sc2=S)cc1 | 1 | 148* | -55 | 100 | 16 | 1.2 | 173* | 106 | 110
O=C(NNC(=O)C1CCCN(S(=O)(=O)c2cccc(F)c2)C1)C1CC1 (stereo not drawn) | -1 | 94 | 8 | 102 | 7 | 1 | x | x | x
Cc1ccc(-c2[nH]c3ccccc3c2C(C[N+](=O)[O-])c2ccco2)cc1 (stereo not drawn) | 19 | 152* | -56 | 82 | 14 | 1.2 | 134* | 97 | 78
CCN(CC)c1ccc(C(=S)NCc2ccccc2)cc1 | 11 | 98 | 9 | 88 | 17 | 1.2 | x | x | x
Cn1c2ccc(Cl)cc2c2nc3ccccc3nc21 | -9 | 173* | -75 | 108 | x | 1.4 | 173* | 118 | 131*
COc1ccc(NC(=O)c2cccnc2Nc2ccc(OC)cc2)cc1 | 6 | 80 | 26 | 94 | -8 | 0.93 | x | x | x
Cc1cccc(C)c1NC(=O)CS(=O)CC(=O)NCC1OCCc2ccccc21 (stereo not drawn) | -4 | 101 | 6 | 102 | 16 | 1.1 | x | x | x
Nc1nc(-c2ccc(C(=O)O)cc2)cs1 | -2 | 105 | -3 | 101 | 40 | 1.2 | x | x | x
CCc1nnc(NS(=O)(=O)c2ccc(N/C=C(\C=O)c3nc4cc(Cl)ccc4o3)cc2)s1 | -3 | 149* | -52 | 102 | 4 | 1.2 | 135* | 103 | 99
COc1ccc(OC)c(NC(=O)CSc2nnc(C3CCCCC3)n2-c2ccccc2)c1 | 8 | 96 | 5 | 93 | -13 | 0.76 | x | x | x
CC(=O)n1cc(Nc2ccccc2C(=O)O)c2ccccc21 | 14 | 156* | -60 | 88 | 7 | 1 | 162* | 108 | 111
SMILES | STAT1 blocker | STAT3 act-1 | STAT3 blocker | STAT1 act-1 | APP 5'UTR act | NF-kB neuron act | STAT3 act-2 | NFkB act 2 | STAT1 act-2
O=C(OC(c1ccccc1)c1nccc2ccccc12)c1cc([N+](=O)[O-])cc([N+](=O)[O-])c1 (stereo not drawn) | -3 | 97 | -1 | 103 | 12 | 0.64 | x | x | x
O=c1oc2ccccc2c(Nc2cc3ccccc3cc2O)c1[N+](=O)[O-] | -8 | 141* | -45 | 105 | 77 | 2.4 | 171* | 112 | 117
Cc1nc2sc3c(c2c(=O)n1N)CCC3 | -3 | 101 | 6 | 102 | 2 | 1.2 | x | x | x
Cn1cnnc1SCC(=O)Nc1ccc(Cl)c(S(=O)(=O)N2CCOCC2)c1 | 0 | 101 | 1 | 99 | -20 | 1.2 | x | x | x
Cc1cccc(NS(=O)(=O)c2ccc(C)c(C(=O)OCC(=O)Nc3cc(C)on3)c2)c1 | 8 | 140* | -43 | 93 | -8 | 3 | 140* | 106 | 101
CCOC(=O)CNC(=O)c1ccc(Cl)s1 | -2 | 105 | -6 | 102 | 15 | 1.1 | x | x | x
O=C(CN1CCC(C(=O)c2cccc(Cl)c2)CC1)Nc1ccc(C(=O)O)cc1 | 3 | 101 | 1 | 96 | 15 | 1 | x | x | x
Cc1occc1C(=O)NNC(=O)C1CCCCC1 | 1 | 96 | 2 | 99 | 13 | 1.2 | x | x | x
CSc1nnc2c(n1)c(C)nn2-c1ccc(C)cc1 | 2 | 149* | -56 | 96 | 1 | 1.9 | 161* | 116 | 128*
CCOC(=O)c1ccccc1Nc1cn(C(C)=O)c2ccccc12 | 11 | 149* | -49 | 90 | 6 | 0.97 | 156* | 97 | 114
C=CC[n+]1c(-c2ccc(OC)cc2)csc1NNC(=O)Nc1ccccc1 | 14 | 81 | 23 | 83 | 7 | 1.2 | x | x | x
Cc1ccc(C(=O)Nc2ccc3cn[nH]c3c2)cc1S(=O)(=O)N1CCCCC1 | -20 | 143* | -41 | 118 | 46 | 1.6 | 139* | 116 | 142*
Cc1ccc(-n2nc(CN3CCOCC3)c(-c3ccccc3)c2N)cc1Cl | 1 | 98 | 7 | 99 | 12 | 0.88 | x | x | x
COc1ccc2oc(=O)c(C(=O)C[n+]3cccc(C)c3)cc2c1 | 6 | 101 | 1 | 95 | 13 | 1.1 | x | x | x
Cc1ccc(C)c(SCC(=O)OC/C(O)=C(\C#N)c2nc3ccccc3[nH]2)c1 | 10 | 146* | -51 | 91 | 4 | 2.2 | 150* | 111 | 91
CSc1nnc2c3ccccc3c3ccccc3c2n1 | 13 | 162* | -78 | 88 | 1 | 1.1 | 147* | 103 | 95
CC(=O)Nc1cc(C)nn1-c1nc2ccccc2s1 | -16 | 148* | -44 | 116 | 73 | 0.4 | 181* | 122* | 144*
